Source: ChEMBL document CHEMBL2406916, “7-Hydroxy-(E)-3-phenylmethylene-chroman-4-one analogues as efflux pump inhibitors against Mycobacterium smegmatis mc² 155” (2013)
In brackets after ≈: the same amount, converted by molar mass. Activity calls are given as the source filed them. The rule behind the calls is not given here.

Key:
[1] = system: Mycolicibacterium smegmatis MC2 155; experiment: Inhibition of multidrug resistance efflux pump in Mycobacterium smegmatis MC2 155 ATCC 700084 assessed as EtBr accumulation at 31.5 mg/L measured every 3 mins interval for 45 mins by spectrofluorometric method
Outline: (§1)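 Cells are grown in 7H9/OADC at 37 °C to OD600 0.8, then pelleted and exposed to EtBr with test compound. Verapamil, reserpine, CCCP and DMSO serve as controls. EtBr fluorescence (excitation 530 nm, emission 600 nm) is read every 3 min for 45 min in a microplate spectrofluorimeter. Test concentrations are fractions (1/2, 1/4, 1/8) of each compound's MIC.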

[2] = system: Mycolicibacterium smegmatis MC2 155; experiment: Inhibition of multidrug resistance efflux pump in Mycobacterium smegmatis MC2 155 ATCC 700084 assessed as EtBr accumulation at 31.5 mg/L measured every 3 mins interval for 45 mins by fluorometric method; outline: as §1
[3] = system: Mycolicibacterium smegmatis MC2 155; experiment: Inhibition of multidrug resistance efflux pump in Mycobacterium smegmatis MC2 155 ATCC 700084 assessed as EtBr accumulation at half concentration of MIC measured every 3 mins interval for 45 mins by fluorometric method; outline: as §1
[4] = system: Mycolicibacterium smegmatis; experiment: Antimicrobial activity against Mycobacterium smegmatis MC2 155 ATCC 700084 at 62.5 mg/L after 72 hrs by MTT assay in presence of EtBr; type: functional
[5] = system: Mycolicibacterium smegmatis MC2 155; experiment: Inhibition of multidrug resistance efflux pump in Mycobacterium smegmatis MC2 155 ATCC 700084 assessed as reduction in EtBr MIC at 62.5 mg/L by MTT assay relative to control
[6] = system: Mycolicibacterium smegmatis; experiment: Antimicrobial activity against Mycobacterium smegmatis MC2 155 ATCC 700084 after 72 hrs by MTT assay; type: functional; conditions: MC2 155 ATCC 700084, 72 h
[7] = system: Mycolicibacterium smegmatis; experiment: Antimicrobial activity against Mycobacterium smegmatis MC2 155 ATCC 700084 at 125 mg/L after 72 hrs by MTT assay in presence of EtBr; type: functional
[8] = system: Mycolicibacterium smegmatis MC2 155; experiment: Inhibition of multidrug resistance efflux pump in Mycobacterium smegmatis MC2 155 ATCC 700084 assessed as reduction in EtBr MIC at 125 mg/L by MTT assay relative to control
[9] = system: Mycolicibacterium smegmatis; experiment: Antimicrobial activity against Mycobacterium smegmatis MC2 155 ATCC 700084 at 31.2 mg/L after 72 hrs by MTT assay in presence of EtBr; type: functional
[10] = system: Mycolicibacterium smegmatis MC2 155; experiment: Inhibition of multidrug resistance efflux pump in Mycobacterium smegmatis MC2 155 ATCC 700084 assessed as reduction in EtBr MIC at 31.2 mg/L by MTT assay relative to control
[11] = system: Mycolicibacterium smegmatis MC2 155; experiment: Inhibition of multidrug resistance efflux pump in Mycobacterium smegmatis MC2 155 ATCC 700084 assessed as EtBr accumulation at 12.5 mg/L measured every 3 mins interval for 45 mins by fluorometric method; outline: as §1
[12] = system: Mycolicibacterium smegmatis; experiment: Antimicrobial activity against Mycobacterium smegmatis MC2 155 ATCC 700084 at 16 mg/L after 72 hrs by MTT assay in presence of EtBr; type: functional
[13] = system: Mycolicibacterium smegmatis MC2 155; experiment: Inhibition of multidrug resistance efflux pump in Mycobacterium smegmatis MC2 155 ATCC 700084 assessed as reduction in EtBr MIC at 16 mg/L by MTT assay relative to control
[14] = system: Mycolicibacterium smegmatis MC2 155; experiment: Inhibition of multidrug resistance efflux pump in Mycobacterium smegmatis MC2 155 ATCC 700084 assessed as reduction in EtBr MIC at 250 mg/L by MTT assay relative to control
[15] = system: Mycolicibacterium smegmatis; experiment: Antimicrobial activity against Mycobacterium smegmatis MC2 155 ATCC 700084 at 40 mg/L after 72 hrs by MTT assay in presence of EtBr; type: functional
[16] = system: Mycolicibacterium smegmatis; experiment: Antimicrobial activity against Mycobacterium smegmatis MC2 155 ATCC 700084 at 80 mg/L after 72 hrs by MTT assay in presence of EtBr; type: functional
[17] = system: Mycolicibacterium smegmatis MC2 155; experiment: Inhibition of multidrug resistance efflux pump in Mycobacterium smegmatis MC2 155 ATCC 700084 assessed as EtBr accumulation at 128 mg/L measured every 3 mins interval for 45 mins by fluorometric method; outline: as §1

| SMILES | Activity [3] | fractional inhibitory concentration index (FICI) [4] | fold change (FC) [5] | MIC [6] [µg/mL] | fractional inhibitory concentration index (FICI) [7] | fold change (FC) [8] | further results |
| --- | --- | --- | --- | --- | --- | --- | --- |
| O=C1/C(=C/c2ccccc2F)COc2cc(O)ccc21 | Active | 0.75 | 4 | 125 (≈ 463 µM) | – | – | Activity [1]: Active; Activity [2]: Active |
| O=C1/C(=C/c2ccc(O)cc2)COc2cc(O)ccc21 | Active | 0.37 | 8 | 250 (≈ 932 µM) | 0.56 | 16 | – |
| COc1ccc(/C=C2\COc3cc(O)ccc3C2=O)cc1 [BONDUCELLIN] | Active | 0.62 | 8 | 125 (≈ 443 µM) | – | – | fractional inhibitory concentration index (FICI) [9]: 0.5; fold change (FC) [10]: 4 |
| O=C1/C(=C/c2cccc(Br)c2)COc2cc(O)ccc21 | – | – | – | 500 (≈ 1510 µM) | 0.75 | 2 | – |
| O=C1/C(=C/c2ccc(Cl)cc2)COc2cc(O)ccc21 | Active | – | – | 250 (≈ 872 µM) | 0.75 | 4 | – |
| O=C1/C(=C/c2ccccc2Cl)COc2cc(O)ccc21 | – | 1 | 2 | 125 (≈ 436 µM) | – | – | – |
| O=C1/C(=C/c2cccc(Cl)c2)COc2cc(O)ccc21 | – | – | – | 250 (≈ 872 µM) | 1 | 2 | – |
| N#CC(C#N)=NNc1cccc(Cl)c1 [CARBONYL CYANIDE M-CHLOROPHENYLHYDRAZONE] | – | – | – | 25 (≈ 122 µM) | – | – | Activity [11]: Active; fractional inhibitory concentration index (FICI) [12]: 1.14; fold change (FC) [13]: 2 |
| COc1ccc(/C=C2\COc3cc(O)cc(O)c3C2=O)cc1 | – | – | 2 | – | – | – | fold change (FC) [14]: 4 |
| O=C1/C(=C/c2ccc(C(F)(F)F)cc2)COc2cc(O)ccc21 | – | – | – | 250 (≈ 781 µM) | 0.75 | 4 | – |
| O=C1/C(=C/c2ccccc2)COc2cc(O)ccc21 | Active | 0.37 | 4 | 500 (≈ 1980 µM) | 0.37 | 8 | – |
| COc1ccc(/C=C2\COc3c(ccc(O)c3OC)C2=O)cc1 [E-8-METHOXYBONDUCELLIN] | – | 1 | 2 | 125 (≈ 400 µM) | – | – | – |
| O=C1/C(=C/c2ccc(F)cc2)COc2cc(O)ccc21 | Active | – | – | 250 (≈ 925 µM) | 0.75 | 4 | – |
| C=CCOc1ccccc1/C=C1\COc2cc(O)ccc2C1=O | – | – | – | 500 (≈ 1620 µM) | 0.75 | 2 | – |
| O=C1/C(=C/c2ccccc2Br)COc2cc(O)ccc21 | – | 1 | 2 | 125 (≈ 377 µM) | – | – | – |
| O=C1/C(=C/c2cccc(O)c2)COc2cc(O)ccc21 | Active | – | – | 500 (≈ 1860 µM) | 0.5 | 4 | – |
| COc1cccc(/C=C2\COc3cc(O)ccc3C2=O)c1 | – | – | – | 500 (≈ 1770 µM) | 0.75 | 2 | – |
| COc1ccc(CCN(C)CCCC(C#N)(c2ccc(OC)c(OC)c2)C(C)C)cc1OC (stereo not drawn) | – | – | – | 300 (≈ 660 µM) | – | – | fractional inhibitory concentration index (FICI) [15]: 0.63; fractional inhibitory concentration index (FICI) [16]: 0.552 |
| C=CCOc1ccc(/C=C2\COc3cc(O)ccc3C2=O)cc1 | – | – | – | 250 (≈ 811 µM) | 0.75 | 2 | – |
| CC[n+]1c(-c2ccccc2)c2cc(N)ccc2c2ccc(N)cc21.[Br-] [HOMIDIUM BROMIDE] | – | – | – | 16 | – | – | – |
| COc1ccc(/C=C2\COc3c(ccc(O)c3O)C2=O)cc1 [INTRICATINOL] | – | 1 | 2 | 125 (≈ 419 µM) | – | – | – |
| C=CCOc1cccc(/C=C2\COc3cc(O)ccc3C2=O)c1 | Active | 0.5 | 4 | 250 (≈ 811 µM) | 0.62 | 8 | Activity [1]: Active; Activity [2]: Active |
| O=C1/C(=C/c2cccc(F)c2)COc2cc(O)ccc21 | Active | – | – | 250 (≈ 925 µM) | 0.75 | 4 | – |
| COC(=O)[C@H]1[C@H]2C[C@@H]3c4[nH]c5cc(OC)ccc5c4CCN3C[C@H]2C[C@@H](OC(=O)c2cc(OC)c(OC)c(OC)c2)[C@@H]1OC [RESERPINE] | – | – | – | 256 (≈ 421 µM) | – | – | Activity [17]: Active; fractional inhibitory concentration index (FICI) [15]: 0.4 |
| O=C1/C(=C/c2ccc(Br)cc2)COc2cc(O)ccc21 | – | – | – | 500 (≈ 1510 µM) | 0.75 | 2 | – |
| COc1ccccc1/C=C1\COc2cc(O)ccc2C1=O | Active | – | – | 250 (≈ 886 µM) | 0.75 | 4 | – |
